The source of these data is ChEMBL document CHEMBL1777707, “Structure-based design, synthesis, and nonalcoholic steatohepatitis (NASH)-preventive effect of phenylpropanoic acid peroxisome proliferator-activated receptor (PPAR) α-selective agonists” (Bioorg Med Chem, 2011).

The source made the active and inactive calls. The rule behind the calls is not given here.

The test system of experiment [1] is Rattus norvegicus. Put plainly: Protection against nonalcoholic steatohepatitis progression in 4 weeks choline deficient high-fat diet fed methemoglobinemic Wistar rat assessed as prevention of liver fibrosis at 1 mg/kg/day, ip administered for 6 weeks by Masson Trichrome staining in presence of 40 mg/kg/day, ip of sodium nitrite. The class given is functional, organism-based. Summed up:
(§1)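 Rats fed CDHF diet from 6 weeks of age for 4 weeks, then kept on CDHF over a 6-week period with daily ip NaNO2 40 mg/kg to cause methemoglobinemia; treated group also got compound 1 mg/kg/day. Controls were normal chow, CDHF alone and NASH. Housed singly, 12-h light-dark cycle, food and water ad libitum. Endpoints taken at study end.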

The subject of experiment [2] is Rattus norvegicus. The experiment can be described thus: Protection against nonalcoholic steatohepatitis progression in 4 weeks choline deficient high-fat diet fed methemoglobinemic Wistar rat assessed as increase of aspartate amino transferase level at 1 mg/kg/day, ip administered for 6 weeks in presence of 40 mg/kg/day, ip of sodium nitrite. The class given is functional, organism-based. Summed up: as §1

Experiment [3] addresses T1, Peroxisome proliferator-activated receptor gamma (Homo sapiens, UniProt P37231).
T1 sequence (P37231 whole entry): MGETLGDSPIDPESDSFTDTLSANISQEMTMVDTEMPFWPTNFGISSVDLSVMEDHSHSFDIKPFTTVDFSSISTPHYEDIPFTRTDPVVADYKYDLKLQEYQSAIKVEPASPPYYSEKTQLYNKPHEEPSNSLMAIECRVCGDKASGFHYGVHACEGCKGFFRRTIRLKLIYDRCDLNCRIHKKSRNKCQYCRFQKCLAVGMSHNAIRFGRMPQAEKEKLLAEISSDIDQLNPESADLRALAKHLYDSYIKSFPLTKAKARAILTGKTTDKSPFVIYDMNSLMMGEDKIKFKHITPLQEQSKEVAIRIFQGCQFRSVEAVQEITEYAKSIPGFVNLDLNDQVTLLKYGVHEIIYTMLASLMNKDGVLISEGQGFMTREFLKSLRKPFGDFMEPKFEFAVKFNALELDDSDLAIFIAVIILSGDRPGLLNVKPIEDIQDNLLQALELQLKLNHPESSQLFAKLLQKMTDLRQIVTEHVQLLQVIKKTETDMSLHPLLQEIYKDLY
The experiment can be described thus: Agonist activity at Gal4-fussed PPARgamma expressed in human HEK293 cells by reporter gene assay. The class given is functional, cell-based. A general note: Reporter assays use an easily measured gene product as a stand-in for the process of interest.

The target in experiment [4] is T2, Peroxisome proliferator-activated receptor alpha (Homo sapiens, UniProt Q07869).
T2 sequence (Q07869 whole entry): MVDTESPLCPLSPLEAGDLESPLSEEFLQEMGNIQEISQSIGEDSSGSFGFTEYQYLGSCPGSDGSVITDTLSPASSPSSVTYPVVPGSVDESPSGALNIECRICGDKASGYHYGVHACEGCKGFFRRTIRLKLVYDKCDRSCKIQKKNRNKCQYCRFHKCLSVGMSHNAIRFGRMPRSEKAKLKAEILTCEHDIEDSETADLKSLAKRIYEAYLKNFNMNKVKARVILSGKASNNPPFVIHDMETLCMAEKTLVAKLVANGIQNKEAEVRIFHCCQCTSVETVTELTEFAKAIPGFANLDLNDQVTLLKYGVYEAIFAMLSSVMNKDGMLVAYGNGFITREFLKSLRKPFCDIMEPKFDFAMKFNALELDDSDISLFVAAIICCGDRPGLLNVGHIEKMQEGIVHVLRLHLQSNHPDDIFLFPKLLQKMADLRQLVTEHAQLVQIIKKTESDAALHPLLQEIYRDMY
The experiment can be described thus: Agonist activity at Gal4-fussed PPARalpha expressed in human HEK293 cells by reporter gene assay. The class given is functional, cell-based. Summed up:
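Transient transfection of HEK-293 cells with PPAR-GAL4 chimeric receptor plus reporter. EC50 is the molar concentration giving 50% of maximal reporter activity; racemates tested as such.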

The subject of experiment [5] is Rattus norvegicus. Put plainly: Protection against nonalcoholic steatohepatitis progression in 4 weeks choline deficient high-fat diet fed methemoglobinemic Wistar rat assessed as effect on features of fatty liver at 1 mg/kg/day, ip administered for 6 weeks by hematoxylin and eosin staining in presence of 40 mg/kg/day, ip of sodium nitrite. The class given is functional, organism-based. A digest of the protocol:
as §1

The subject of experiment [6] is Rattus norvegicus. The experiment can be described thus: Protection against nonalcoholic steatohepatitis progression in 4 weeks choline deficient high-fat diet fed methemoglobinemic Wistar rat assessed as prevention of liver atrophy formation at 1 mg/kg/day, ip administered for 6 weeks by hematoxylin and eosin staining in presence of 40 mg/kg/day, ip of sodium nitrite. The class given is functional, organism-based. Summed up:
as §1

Experiment [7] relates to Rattus norvegicus. The experiment can be described thus: Protection against nonalcoholic steatohepatitis progression in 4 weeks choline deficient high-fat diet fed methemoglobinemic Wistar rat assessed as prevention of nodule formation in liver at 1 mg/kg/day, ip administered for 6 weeks by hematoxylin and eosin staining in presence of 40 mg/kg/day, ip of sodium nitrite. The class given is functional, organism-based. Summed up: as §1

Experiment [8] relates to Rattus norvegicus. Put plainly: Protection against nonalcoholic steatohepatitis progression in 4 weeks choline deficient high-fat diet fed methemoglobinemic Wistar rat assessed as increase of liver function at 1 mg/kg/day, ip administered for 6 weeks in presence of 40 mg/kg/day, ip of sodium nitrite. The class given is functional, organism-based. A digest of the protocol: as §1

Experiment [9] concerns Rattus norvegicus. The experiment can be described thus: Protection against nonalcoholic steatohepatitis progression in 4 weeks choline deficient high-fat diet fed methemoglobinemic Wistar rat assessed as prevention of liver necrosis at 1 mg/kg/day, ip administered for 6 weeks by Masson Trichrome staining in presence of 40 mg/kg/day, ip of sodium nitrite. The class given is functional, organism-based. Summed up:
as §1

Experiment [10] has as its target T3, Peroxisome proliferator-activated receptor delta (Homo sapiens, UniProt Q03181).
T3 sequence (Q03181 whole entry): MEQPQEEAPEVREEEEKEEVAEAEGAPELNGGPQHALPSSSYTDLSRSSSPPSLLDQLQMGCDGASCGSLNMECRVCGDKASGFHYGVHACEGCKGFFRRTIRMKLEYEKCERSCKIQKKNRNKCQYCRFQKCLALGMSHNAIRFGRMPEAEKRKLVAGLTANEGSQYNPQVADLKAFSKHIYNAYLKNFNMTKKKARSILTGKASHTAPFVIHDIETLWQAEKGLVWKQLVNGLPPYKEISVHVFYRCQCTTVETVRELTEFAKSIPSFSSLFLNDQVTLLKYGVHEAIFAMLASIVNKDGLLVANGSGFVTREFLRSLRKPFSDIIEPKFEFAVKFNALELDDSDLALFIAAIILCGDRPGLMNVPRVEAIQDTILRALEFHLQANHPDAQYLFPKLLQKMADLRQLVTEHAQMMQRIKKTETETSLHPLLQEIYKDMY
Put plainly: Agonist activity at Gal4-fussed PPARdelta expressed in human HEK293 cells by reporter gene assay. The class given is functional, cell-based.

Experiment [11] relates to Rattus norvegicus. The experiment can be described thus: Protection against nonalcoholic steatohepatitis progression in 4 weeks choline deficient high-fat diet fed methemoglobinemic Wistar rat assessed as increase of alkaline phosphatase level at 1 mg/kg/day, ip administered for 6 weeks in presence of 40 mg/kg/day, ip of sodium nitrite. The class given is functional, organism-based. A digest of the protocol:
as §1

Experiment [12] is described as follows: Selectivity ratio EC50 for Gal4-fussed PPARdelta to EC50 for Gal4-fussed PPARalpha.
The subject of experiment [13] is Rattus norvegicus. The experiment can be described thus: Protection against nonalcoholic steatohepatitis progression in 4 weeks choline deficient high-fat diet fed methemoglobinemic Wistar rat assessed as increase of alanine transaminase level at 1 mg/kg/day, ip administered for 6 weeks in presence of 40 mg/kg/day, ip of sodium nitrite. The class given is functional, organism-based. A digest of the protocol: as §1

In general, EC50 refers to the concentration giving half of the maximal effect. Lower therefore signals a more potent agent. For `CC[C@@H](Cc1ccc(OC)c(CNC(=O)c2ccc(Oc3ccc(F)cc3)cc2)c1)C(=O)O`, the result in experiment [1], in experiment [2], in [6], in experiment [7], in experiment [8] and in experiment [9] was Active. For the same compound, the result in [11] and in experiment [13] was Active. For the same compound, the results for the 50% effective concentration (EC50) in experiment [3], in experiment [4] and in experiment [10] were 920 nM, 5 nM and 300 nM, respectively. Moreover, the result in [5] was inactive. Besides, in [12], the Ratio EC50 amounted to 25.
`CC[C@@H](Cc1ccc(OC)c(CNC(=O)c2ccc(Oc3ccc(Cl)cc3)cc2)c1)C(=O)O`: the EC50 in experiment [3] came to 830 nM; in experiment [4], 15 nM; in experiment [10] it was 580 nM.
As for `CC[C@@H](Cc1ccc(OC)c(CNC(=O)c2ccc(Oc3ccc(Br)cc3)cc2)c1)C(=O)O`, the values for the concentration for a half-maximal effect (EC50) in [3], in experiment [4] and in experiment [10] were 990 nM, 29 nM and 800 nM, respectively.
As to `CCC(Cc1ccc(OC)c(CNC(=O)c2ccc(Oc3ccccc3)cc2)c1)C(=O)O` (racemic), the EC50 in experiment [3] is 820 nM; in experiment [4], 8.8 nM; in experiment [10], 120 nM.
`CCC(Cc1ccc(OC)c(CNC(=O)c2ccc(OC(F)(F)F)cc2)c1)C(=O)O` (racemic): the concentration giving a half-maximal response (EC50) in experiment [3] is 4400 nM; in experiment [4] it was 12 nM; in [10], 110 nM.
For the compound `CCC(Cc1ccc(OC)c(CNC(=O)c2cccc(Oc3ccccc3)c2)c1)C(=O)O` (racemic), the values for the concentration giving a half-maximal response (EC50) in experiment [3], in experiment [4] and in experiment [10] were 4600 nM, 41 nM and 4800 nM, respectively.
Regarding `CCC(Cc1ccc(OC)c(CNC(=O)c2ccccc2Oc2ccccc2)c1)C(=O)O` (racemic), the half-maximal effective concentration (EC50) in [3] was greater than 10000 nM; in [4] it was 3600 nM; in experiment [10], greater than 10000 nM.
For `CCC(Cc1ccc(OC)c(CNC(=O)c2cccc(-c3ccccc3)c2)c1)C(=O)O` (racemic), the values for the EC50 in experiment [3], in experiment [4] and in experiment [10] were 710 nM, 74 nM and 4100 nM, respectively.
The matching figures for `CCC(Cc1ccc(OC)c(CNC(=O)c2ccccc2-c2ccccc2)c1)C(=O)O` (racemic): greater than 10000 nM, 3600 nM and greater than 10000 nM.
For the compound `CCC(Cc1ccc(OC)c(CNC(=O)c2ccc(OCc3ccccc3)cc2)c1)C(=O)O` (racemic), the half-maximal effective concentration (EC50) was 460 nM in [3], 52 nM in [4] and 1400 nM in experiment [10].
With `CCC(Cc1ccc(OC)c(CNC(=O)c2ccc(OCCc3ccccc3)cc2)c1)C(=O)O` (racemic), the EC50 in experiment [3] worked out at 780 nM; in experiment [4], 60 nM; in experiment [10], 1400 nM.
For the compound `CCC(Cc1ccc(OC)c(CNC(=O)c2ccc(C)cc2)c1)C(=O)O` (racemic), the EC50 in [3] was 9600 nM; in experiment [10], 360 nM.
Regarding `CCC(Cc1ccc(OC)c(CNC(=O)c2ccccc2)c1)C(=O)O` (racemic), the 50% effective concentration (EC50) in [3] was greater than 10000 nM.
Consider `CCC(Cc1ccc(OC)c(CNC(=O)c2ccc(-c3ccccc3)cc2)c1)C(=O)O` (racemic), for which the 50% effective concentration (EC50) turned out to be 340 nM in experiment [3] and 7.6 nM in experiment [4].
